{"source": "ChEMBL document CHEMBL4308900", "about": "“Synthesis and identification of 2,4-bisanilinopyrimidines bearing 2,2,6,6-tetramethylpiperidine-N-oxyl as potential Aurora A inhibitors” (Bioorg Med Chem, 2019)", "key": {"[1]": {"system": "HeLa", "test": "Induction of apoptosis in human HeLa cells assessed as viable cells at 1 uM after 12 hrs by Annexin V-FITC/propidium iodide staining-based flow cytometric analysis (reference value: 91.02%)", "assay_type": "functional", "conditions": "read-out: Activity"}, "[2]": {"biological_target": "T1, Aurora kinase A (Homo sapiens) (UniProt O14965)", "T1 sequence (whole entry)": "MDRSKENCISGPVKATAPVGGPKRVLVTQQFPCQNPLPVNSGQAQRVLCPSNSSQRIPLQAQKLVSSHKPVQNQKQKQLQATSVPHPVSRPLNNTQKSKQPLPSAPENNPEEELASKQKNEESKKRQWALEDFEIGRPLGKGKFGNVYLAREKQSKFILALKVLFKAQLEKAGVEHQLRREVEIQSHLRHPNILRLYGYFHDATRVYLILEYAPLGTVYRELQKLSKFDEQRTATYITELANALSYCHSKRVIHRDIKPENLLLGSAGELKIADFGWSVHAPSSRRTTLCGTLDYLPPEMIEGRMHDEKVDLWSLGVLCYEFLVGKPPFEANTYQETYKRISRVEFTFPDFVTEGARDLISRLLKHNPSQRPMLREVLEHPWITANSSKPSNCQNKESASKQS", "test": "Inhibition of Aurora A phosphorylation at Thr288 residue in human HeLa cells after 12 hrs by Western blot analysis", "assay_type": "cell-based", "procedure,_shortened": "(§1)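 HeLa cells given 0, 1.25, 2.5 or 5.0 μM for 12 h; lysates in buffer with phosphatase and protease inhibitors, 10% SDS-PAGE western blot probed for phospho-Aurora A Thr288, phospho-Aurora B Thr232 and total Aurora A/B, β-actin loading control; band levels as mean ± SD versus control.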"}, "[3]": {"system": "HeLa", "test": "Cell cycle arrest in human HeLa cells assessed as accumulation at G1 phase at 5 uM after 12 hrs by propidium iodide staining-based flow cytometric analysis (reference value: 70.68%)", "assay_type": "functional", "procedure,_shortened": "(§2)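 HeLa cells exposed 12 h to 1 or 5 μM compound diluted from DMSO (DMSO control), fixed, stained with propidium iodide; DNA content measured by flow cytometry and G1, S, G2/M fractions calculated from the DNA histogram.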"}, "[4]": {"system": "HeLa", "test": "Induction of apoptosis in human HeLa cells assessed as early apoptotic cells at 0.1 uM after 12 hrs by Annexin V-FITC/propidium iodide staining-based flow cytometric analysis (reference value: 0.75%)", "assay_type": "functional"}, "[5]": {"system": "HeLa", "test": "Induction of apoptosis in human HeLa cells assessed as downregulation of Bcl-2 protein expression up to 5 uM after 12 hrs by Western blot analysis", "assay_type": "functional, cell-based", "procedure,_shortened": "(§3)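 HeLa cells treated 12 h (0.1, 1, 5 μM for apoptosis proteins); lysed in Tris pH 7.5/NP-40/SDS buffer with protease inhibitors, equal protein on 10% SDS-PAGE, PVDF, 5% BSA block, primary antibodies overnight at 4 °C, β-actin loading control; mean ± SD.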"}, "[6]": {"system": "HeLa", "test": "Induction of apoptosis in human HeLa cells assessed as necrotic cells at 0.1 uM after 12 hrs by Annexin V-FITC/propidium iodide staining-based flow cytometric analysis (reference value: 5.92%)", "assay_type": "functional"}, "[7]": {"system": "LoVo", "test": "Antiproliferative activity against human LoVo cells after 48 hrs by MTT assay", "assay_type": "functional", "procedure,_shortened": "(§4)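 MTT assay: cells attached 4–6 h at 37 °C, 5% CO2, then exposed 48 h to graded concentrations from DMSO stocks; 5 mg/mL MTT added for 4 h, formazan dissolved in DMSO, absorbance at 490 nm. GI50 from log plot of percent of control versus concentration; mean of three independent experiments.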"}, "[8]": {"system": "HeLa", "test": "Cell cycle arrest in human HeLa cells assessed as decrease in accumulation at G1 phase after 12 hrs by propidium iodide staining-based flow cytometric analysis", "assay_type": "functional", "procedure,_shortened": "as §2"}, "[9]": {"system": "A549", "test": "Antiproliferative activity against human A549 cells after 48 hrs by MTT assay", "assay_type": "functional", "conditions": "A549, 48 h", "procedure,_shortened": "as §4"}, "[10]": {"biological_target": "T2, Aurora kinase B (Homo sapiens, UniProt Q96GD4)", "T2 sequence (Q96GD4 whole entry)": "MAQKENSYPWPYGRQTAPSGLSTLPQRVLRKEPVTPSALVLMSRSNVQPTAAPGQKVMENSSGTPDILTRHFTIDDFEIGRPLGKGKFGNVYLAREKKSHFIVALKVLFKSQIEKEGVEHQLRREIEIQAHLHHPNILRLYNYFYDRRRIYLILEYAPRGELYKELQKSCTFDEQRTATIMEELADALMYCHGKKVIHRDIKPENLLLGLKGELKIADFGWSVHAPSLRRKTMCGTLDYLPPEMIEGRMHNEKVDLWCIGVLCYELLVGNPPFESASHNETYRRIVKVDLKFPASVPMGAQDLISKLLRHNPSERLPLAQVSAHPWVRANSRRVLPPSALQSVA", "test": "Inhibition of Aurora B (unknown origin) using kemptide acetate salt as substrate after 30 mins by kinase-Glo luminescence method"}, "[11]": {"organism": "Homo sapiens", "test": "Selectivity ratio of IC50 for Aurora B in human HeLa cells to IC50 for Aurora A in human HeLa cells", "assay_type": "cell-based"}, "[12]": {"system": "HeLa", "test": "Cell cycle arrest in human HeLa cells assessed as accumulation at G1 phase at 1 uM after 12 hrs by propidium iodide staining-based flow cytometric analysis (reference value: 70.68%)", "assay_type": "functional", "procedure,_shortened": "as §2"}, "[13]": {"system": "HeLa", "test": "Antiproliferative activity against human HeLa cells after 48 hrs by MTT assay", "assay_type": "functional", "procedure,_shortened": "as §4"}, "[14]": {"system": "HeLa", "test": "Induction of apoptosis in human HeLa cells assessed as late apoptotic cells at 5 uM after 12 hrs by Annexin V-FITC/propidium iodide staining-based flow cytometric analysis (reference value: 2.32%)", "assay_type": "functional"}, "[15]": {"system": "HeLa", "test": "Cell cycle arrest in human HeLa cells assessed as decrease in cdc2 protein expression up to 5 uM after 12 hrs by Western blot analysis", "assay_type": "functional, cell-based", "procedure,_shortened": "as §3"}, "[16]": {"system": "HeLa", "test": "Induction of apoptosis in human HeLa cells assessed as upregulation of Bax protein expression up to 5 uM after 12 hrs by Western blot analysis", "assay_type": "functional, cell-based", "procedure,_shortened": "as §3"}, "[17]": {"system": "HeLa", "test": "Induction of apoptosis in human HeLa cells assessed as viable cells at 0.1 uM after 12 hrs by Annexin V-FITC/propidium iodide staining-based flow cytometric analysis (reference value: 91.02%)", "assay_type": "functional", "conditions": "read-out: Activity"}, "[18]": {"biological_target": "T2, Aurora kinase B", "test": "Inhibition of Aurora B phosphorylation at Thr232 residue in human HeLa cells after 12 hrs by Western blot analysis", "assay_type": "cell-based", "procedure,_shortened": "as §1"}, "[19]": {"system": "HeLa", "test": "Induction of apoptosis in human HeLa cells assessed as viable cells at 5 uM after 12 hrs by Annexin V-FITC/propidium iodide staining-based flow cytometric analysis (reference value: 91.02%)", "assay_type": "functional", "conditions": "read-out: Activity"}, "[20]": {"system": "HeLa", "test": "Cell cycle arrest in human HeLa cells assessed as accumulation at S phase at 5 uM after 12 hrs by propidium iodide staining-based flow cytometric analysis (reference value: 5.74%)", "assay_type": "functional", "procedure,_shortened": "as §2"}, "[21]": {"system": "HeLa", "test": "Disruption of spindle formation in human HeLa cells assessed as formation of abnormal mitotic spindles at 0.1 to 1 uM after 24 hrs by DAPI staining based immunofluorescence microscopic analysis", "assay_type": "functional, cell-based", "procedure,_shortened": "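HeLa cells on coverslips treated 24 h (0.1 or 1 μM; DMSO control); fixed in 4% paraformaldehyde, permeabilised in 0.1% Triton X-100 with 2% BSA, anti-α-tubulin overnight at 4 °C, FITC secondary 2 h room temperature, DAPI for DNA; confocal imaging.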"}, "[22]": {"biological_target": "T3, Aurora kinase A (Homo sapiens, UniProt O14965)", "T3 sequence (O14965 whole entry)": "T1 sequence (whole entry)", "test": "Inhibition of Aurora A (unknown origin) using kemptide acetate salt as substrate after 30 mins by kinase-Glo luminescence method"}, "[23]": {"system": "HeLa", "test": "Induction of apoptosis in human HeLa cells assessed as upregulation of Bad protein expression up to 5 uM after 12 hrs by Western blot analysis", "assay_type": "functional, cell-based", "procedure,_shortened": "as §3"}, "[24]": {"system": "HeLa", "test": "Induction of apoptosis in human HeLa cells assessed as upregulation of caspase-9 protein expression up to 5 uM after 12 hrs by Western blot analysis", "assay_type": "functional, cell-based", "procedure,_shortened": "as §3"}, "[25]": {"system": "HeLa", "test": "Induction of apoptosis in human HeLa cells assessed as early apoptotic cells at 1 uM after 12 hrs by Annexin V-FITC/propidium iodide staining-based flow cytometric analysis (reference value: 0.75%)", "assay_type": "functional"}, "[26]": {"system": "HeLa", "test": "Induction of apoptosis in human HeLa cells assessed as necrotic cells at 1 uM after 12 hrs by Annexin V-FITC/propidium iodide staining-based flow cytometric analysis (reference value: 5.92%)", "assay_type": "functional"}}, "note": "Activity calls are given as the source filed them. No cut-off for these calls is given here."}
{"smiles": "CC1(C)CC(NC(=O)c2ccc(Nc3ncc(F)c(Nc4ccc(C(=O)Nc5ccccc5Cl)cc4)n3)cc2)CC(C)(C)N1[O]", "values": [{"measurement": "viability at 1 µM", "setting": "[1]", "value": 78.7, "unit": "%"}, {"measurement": "inhibition", "setting": "[2]", "value": "Dose-dependent effect"}, {"measurement": "Activity", "setting": "[3]", "value": 39.67, "unit": "%"}, {"measurement": "Activity", "setting": "[4]", "value": 1.12, "unit": "%"}, {"measurement": "Activity", "setting": "[5]", "value": "Active"}, {"measurement": "Activity", "setting": "[6]", "value": 5.63, "unit": "%"}, {"measurement": "GI50", "setting": "[7]", "value": 7300, "unit": "nM"}, {"measurement": "Activity", "setting": "[8]", "value": "Dose-dependent effect"}, {"measurement": "GI50", "setting": "[9]", "value": 1100, "unit": "nM"}, {"measurement": "IC50", "setting": "[10]", "value": 2.55, "unit": "nM"}, {"measurement": "Ratio IC50", "setting": "[11]", "value": 67}, {"measurement": "Activity", "setting": "[12]", "value": 48, "unit": "%"}, {"measurement": "GI50", "setting": "[13]", "value": 400, "unit": "nM"}, {"measurement": "Activity", "setting": "[14]", "value": 16.66, "unit": "%"}, {"measurement": "Activity", "setting": "[15]", "value": "Active"}, {"measurement": "Activity", "setting": "[16]", "value": "Active"}, {"measurement": "viability at 0.1 µM", "setting": "[17]", "value": 90.3, "unit": "%"}, {"measurement": "inhibition", "setting": "[18]", "value": "Dose-dependent effect"}, {"measurement": "viability at 5 µM", "setting": "[19]", "value": 67.7, "unit": "%"}, {"measurement": "Activity", "setting": "[20]", "value": 0, "unit": "%"}, {"measurement": "Activity", "setting": "[21]", "value": "Active"}, {"measurement": "IC50", "setting": "[22]", "value": 0.06, "unit": "nM"}, {"measurement": "Activity", "setting": "[23]", "value": "Active"}, {"measurement": "Activity", "setting": "[24]", "value": "Active"}, {"measurement": "Activity", "setting": "[25]", "value": 3.28, "unit": "%"}, {"measurement": "Activity", "setting": "[26]", "value": 9.93, "unit": "%"}]}
